What was measured:
HIV-1(IIIB) = test: Anti-HIV-1 activity; assay type: cell-based; details: CEM cells, HIV-1 and HIV-2
In short: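 CEM cells (~3 × 10^5 cells/mL) infected with HIV-1(IIIB) at 100 CCID50 per mL, with dilutions of test compound. Incubated 4–5 days at 37 °C in humidified, CO2-controlled air. Giant (syncytium) cell formation scored under the microscope. EC50 is the concentration that inhibits HIV-induced cytopathic effect by 50%.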

Reverse transcriptase = test: Activity against reverse transcriptase; assay type: biochemical; details: data not shown
feline herpesvirus = test: Antiviral activity against feline herpesvirus in CrFK cell cultures; assay type: cell-based; details: at 100 μM
Punta Toro virus = test: Antiviral activity against Punta Toro virus in Vero cell cultures; assay type: cell-based; details: at 100 μM
[1] = system: herpes simplex virus type 1 (HSV-1); test: Antiviral activity against HSV-1 in HEL cell cultures; assay type: cell-based; details: at 100 μM
HIV-1 (NL4.3) = test: Anti-HIV-1 activity; assay type: cell-based; details: MT-4 cells
Coxsackie virus B4 = test: Antiviral activity against Coxsackie virus B4 in HeLa cell cultures; assay type: cell-based; details: at 100 μM
parainfluenza virus-3 = test: Antiviral activity against parainfluenza virus-3 in Vero cell cultures; assay type: cell-based; details: at 100 μM
influenza virus B = assay type: cell-based
[2] = system: respiratory syncytial virus (RSV); test: Antiviral activity against RSV in HeLa cell cultures; assay type: cell-based; details: at 100 μM
HSV-2 = test: Antiviral activity against HSV-2 in HEL cell cultures; assay type: cell-based; details: at 100 μM
reovirus-1 = test: Antiviral activity against reovirus-1 in Vero cell cultures; assay type: cell-based; details: at 100 μM
feline corona virus = test: Antiviral activity against feline corona virus in CrFK cell cultures; assay type: cell-based; details: at 100 μM
influenza virus A (H3N2) = assay type: cell-based
Sindbis virus = test: Antiviral activity against Sindbis virus in Vero cell cultures; assay type: cell-based; details: at 100 μM
vaccinia virus = assay type: cell-based
[3] = system: vesicular stomatitis virus (VSV); assay type: cell-based
influenza virus A (H1N1) = assay type: cell-based
CEM cells = test: Cytostatic properties in human T-lymphocyte; assay type: cell-based; details: concentration required to reduce CEM cell proliferation by 50%
In short: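 Cytostatic assay: (5–7.5) × 104 CEM cells per well with test compound. Cells proliferate 72 h at 37 °C in humidified, CO2-controlled air, then are counted in a Coulter counter. The 50% value is the concentration that inhibits cell proliferation by 50%.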

## OC[C@H]1CC(O)C[C@@H]1O (stereo partly drawn) [Compound 14, (3S,4R)-3-hydroxy-4-hydroxymethyl cyclopentanol]
HIV-1(IIIB)
  anti-HIV-1 or anti-HIV-2 activity (in words): not active

## OC[C@H]1[C@H](O)CC[C@@H]1O [Compound 15, 2-hydroxymethyl-3-hydroxycyclopentanol]
Reverse transcriptase
  activity against reverse transcriptase: inactive
Feline herpesvirus
  activity against feline herpesvirus: did not show any measurable activity
Punta Toro virus
  activity against Punta Toro virus: did not show any measurable activity
[1]
  activity against herpes simplex virus type 1 (HSV-1): did not show any measurable activity
HIV-1 (NL4.3)
  antiviral activity against HIV-1 and HIV-2 in MT-4 cell cultures (in words): confirmed at low micromolar concentrations
Coxsackie virus B4
  activity against Coxsackie virus B4: did not show any measurable activity
Parainfluenza virus-3
  activity against parainfluenza virus-3: did not show any measurable activity
Influenza virus B
  activity against influenza virus B: did not show any measurable activity
[2]
  activity against respiratory syncytial virus (RSV): did not show any measurable activity
HSV-2
  activity against HSV-2: did not show any measurable activity
reovirus-1
  activity against reovirus-1: did not show any measurable activity
Feline corona virus
  activity against feline corona virus: did not show any measurable activity
Influenza virus A (H3N2)
  activity against influenza virus A (H3N2): did not show any measurable activity
Sindbis virus
  activity against Sindbis virus: did not show any measurable activity
Vaccinia virus
  activity against vaccinia virus: did not show any measurable activity
[3]
  activity against vesicular stomatitis virus (VSV): did not show any measurable activity
Influenza virus A (H1N1)
  activity against influenza virus A (H1N1): did not show any measurable activity

## C[C@H](NP(=O)(Oc1cccc2ccccc12)O[C@@H]1CC[C@H](O)[C@H]1CO)C(=O)OCC(C)(C)C (stereo partly drawn) [Compound 17a, (1R,2R,3S)-3-Hydroxy-2-(hydroxymethyl)cyclopentyl-1-O-naphthyl-(neopentyl-L-alaninyl)-phosphate]
HIV-1 (NL4.3)
  antiviral activity against HIV-1 and HIV-2 in MT-4 cell cultures (in words): devoid of any significant antiviral activity

## CCCCCOC(=O)[C@H](C)NP(=O)(Oc1ccccc1)O[C@@H]1CC[C@H](O)[C@H]1CO (stereo partly drawn) [Compound 17b, (1R,2R,3S)-3-Hydroxy-2-(hydroxymethyl)cyclopentyl-1-O-phenyl-(pentoxy-L-alaninyl)-phosphate]
HIV-1 (NL4.3)
  antiviral activity against HIV-1 and HIV-2 in MT-4 cell cultures (in words): devoid of any significant antiviral activity

## (1R,2S,3S)-3-(Benzyloxycarbonyl)-2-(benzyloxycarbonylmethyl)cyclopentanol [Compound 13]
Reverse transcriptase
  activity against reverse transcriptase: inactive
CEM cells
  CC50: 94 ± 4.2 µM

## (3S,4R)-3-(Benzyloxycarbonyl)-4-(benzyloxycarbonylmethyl)cyclopentenol [Compound 11]
HIV-1(IIIB)
  anti-HIV-1 or anti-HIV-2 activity (in words): not active
CEM cells
  CC50: 110 ± 4.2 µM

Reference: PMC7127161 (Bioorganic & Medicinal Chemistry, 2014)
